Calls of active or inactive are those of the source. No cut-off for these calls is given here.
Assays:
[1] = Cytotoxicity against mouse J774.A1 cells assessed as reduction in cell viability measured after 20 hrs by MTT assay; type: cell-based
Summary of the method: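 J774A.1 macrophages, 5x10^4/well, preincubated 24 h at 37 °C, 5% CO2. Compounds at several concentrations in triplicate for 20 h, untreated cells as control. MTT added for 4 h, then 10% SDS/0.01N HCl, absorbance read. CC50 by Probit concentration-response.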

Trypanosoma cruzi [2] = test: Antitrypanosomal activity against Trypanosoma cruzi MHOM/MX/1994/INC5 epimastigotes assessed as metabolic inhibition at 10 ug/ml after 24 hrs by MTT assay relative to control; type: functional; conditions: MHOM/MX/1994/INC5, 24 h
[3] = Selectivity index, ratio of CC50 for mouse J774.A1 cells to IC50 for antitrypanosomal activity against Trypanosoma cruzi MHOM/MX/1994/INC5 epimastigotes; type: toxicity; conditions: read-out: Ratio CC50/IC50
Summary of the method: (§1)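 SI = CC50 (J774A.1, 20 h MTT) divided by parasite IC50 (24 h MTT), both Probit-derived.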

Leishmania mexicana [4] = test: Antileishmanial activity against Leishmania mexicana MNYC-BZ/62/M379 promastigotes assessed as metabolic inhibition at 10 ug/ml after 24 hrs by MTT assay relative to control; type: functional; conditions: MNYC-BZ/62/M379, 24 h
Summary of the method: (§2)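 Stationary-phase (7-day) metacyclic promastigotes, 5 x 10^5 per well in 100 µL RPMI 1640 with 10% heat-inactivated FBS and penicillin-streptomycin. Compounds from 10 mg/mL DMSO stock, diluted in PBS. Screen at 10 µg/mL in triplicate; actives serially diluted from 20 µg/mL. 27°C, dark, 24 h, then MTT 24 h. SDS/HCl solubilization, A570 vs blank. IC50 by Probit. Amphotericin B reference.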

Trypanosoma cruzi [5] = test: Antitrypanosomal activity against Trypanosoma cruzi MHOM/MX/1994/INC5 epimastigotes assessed as growth inhibition measured after 24 hrs by MTT assay; type: functional, organism-based; conditions: MHOM/MX/1994/INC5, 24 h
Leishmania major = test: Antileishmanial activity against Leishmania major amastigotes; type: functional, organism-based
Leishmania donovani = test: Antileishmanial activity against Leishmania donovani amastigotes; type: functional, organism-based
Leishmania mexicana [6] = test: Induction of morphological changes in Leishmania mexicana MNYC-BZ/62/M379 promastigotes assessed as decrease in cell density at 1.25 to 20 ug/ml measured after 24 hrs by giemsa staining using light microscopic method; type: functional, organism-based
Summary of the method: (§3)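 Parasites exposed 24 h to a range of compound concentrations, Giemsa-stained, examined by light microscopy at 100x for morphology and cell density.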

Leishmania mexicana [7] = test: Induction of morphological changes in Leishmania mexicana MNYC-BZ/62/M379 promastigotes assessed as cell death at 3 multiples of IC50 concentration and measured after 24 hrs by giemsa staining using light microscopic method; type: functional, organism-based
Leishmania mexicana [8] = test: Induction of morphological changes in Leishmania mexicana MNYC-BZ/62/M379 promastigotes assessed as decrease in flagella length at 3 multiples of IC50 concentration and measured after 24 hrs by giemsa staining using light microscopic method; type: functional, organism-based
Leishmania mexicana [9] = test: Induction of morphological changes in Leishmania mexicana MNYC-BZ/62/M379 promastigotes assessed as rounded cells at 3 multiples of IC50 concentration and measured after 24 hrs by giemsa staining using light microscopic method; type: functional, organism-based
Leishmania mexicana [10] = test: Antileishmanial activity against Leishmania mexicana MNYC-BZ/62/M379 promastigotes assessed as growth inhibition measured after 24 hrs by MTT assay; type: functional, organism-based; conditions: MNYC-BZ/62/M379, 24 h; summary of the method: as §2
Trypanosoma cruzi [11] = test: Induction of morphological changes in Trypanosoma cruzi MHOM/MX/1994/INC5 epimastigotes assessed as decrease in cell density measured after 24 hrs by giemsa staining using light microscopic method; type: functional, organism-based; summary of the method: as §3
[12] = Selectivity index, ratio of CC50 for mouse J774.A1 cells to IC50 for antileishmanial activity against Leishmania mexicana MNYC-BZ/62/M379 promastigotes; type: toxicity; conditions: read-out: Ratio CC50/IC50; summary of the method: as §1
Leishmania mexicana [13] = test: Antileishmanial activity against Leishmania mexicana MNYC-BZ/62/M379 promastigotes assessed as metabolic inhibition at 0.5 ug/ml after 24 hrs by MTT assay relative to control; type: functional; conditions: MNYC-BZ/62/M379, 24 h

SMILES: COc1cc(/C=C/C(=O)c2ccc(OC/C=C(\C)CCC=C(C)C)c(OC)c2)ccc1OCC=C(C)C
- CC50 at 20 h [1]: 825 µM
- inhibition at 10 µg/mL (Trypanosoma cruzi [2]): 43.9%
- selectivity ratio [3]: 27.4
- inhibition at 10 µg/mL (Leishmania mexicana [4]): -8%
- IC50 (Trypanosoma cruzi [5]): 30.1 µM

SMILES: COc1ccc(C(=O)/C=C/c2ccc(OC/C=C(\C)CCC=C(C)C)c(OC)c2)cc1OC
- inhibition at 10 µg/mL (Trypanosoma cruzi [2]): 22%
- inhibition at 10 µg/mL (Leishmania mexicana [4]): 13.5%

SMILES: COc1ccc(C(=O)/C=C/c2ccc(OCC=C(C)C)c(OC)c2)cc1
- inhibition at 10 µg/mL (Trypanosoma cruzi [2]): 2.6%
- inhibition at 10 µg/mL (Leishmania mexicana [4]): 25.5%

SMILES: COc1cc(/C=C/C(=O)c2ccc(O)cc2)ccc1OCC=C(C)C
- inhibition at 10 µg/mL (Trypanosoma cruzi [2]): 23.8%
- inhibition at 10 µg/mL (Leishmania mexicana [4]): 17.7%

SMILES: COc1cc(C(=O)/C=C/c2ccc(OC/C=C(\C)CCC=C(C)C)c(OC)c2)ccc1OCC=C(C)C
- inhibition at 10 µg/mL (Trypanosoma cruzi [2]): 33.2%
- inhibition at 10 µg/mL (Leishmania mexicana [4]): -3.2%

SMILES: COc1cc(/C=C/C(=O)c2ccc(OCC=C(C)C)c(OC)c2)ccc1OCC=C(C)C
- inhibition at 10 µg/mL (Trypanosoma cruzi [2]): 20%
- inhibition at 10 µg/mL (Leishmania mexicana [4]): 3.9%

SMILES: CC(C)=CCOc1ccccc1/C=C/C(=O)c1ccccc1
- IC50 (Leishmania major): 1.4 to 88.8 µM
- IC50 (Leishmania donovani): 1.4 to 88.8 µM

SMILES: COc1ccc(/C=C/C(=O)c2ccc(OC/C=C(\C)CCC=C(C)C)cc2)cc1
- IC50 (Leishmania major): 1.4 to 88.8 µM
- IC50 (Leishmania donovani): 1.4 to 88.8 µM

SMILES: COc1cc(/C=C/C(=O)c2cc(OC)c(OC)c(OC)c2)ccc1OCC=C(C)C
- CC50 at 20 h [1]: 1310 µM
- Activity (Leishmania mexicana [6]): Active
- inhibition at 10 µg/mL (Trypanosoma cruzi [2]): 84%
- selectivity ratio [3]: 75.1
- inhibition at 10 µg/mL (Leishmania mexicana [4]): 71.3%
- Activity (Leishmania mexicana [7]): Active
- Activity (Leishmania mexicana [8]): Active
- IC50 (Trypanosoma cruzi [5]): 17.5 µM
- Activity (Leishmania mexicana [9]): Active
- IC50 (Leishmania mexicana [10]): 16.2 µM
- Activity (Trypanosoma cruzi [11]): Dose-dependent effect
- selectivity ratio [12]: 80.9

SMILES: COc1cc(C(=O)/C=C/c2cc(OC)c(OC)c(OC)c2)ccc1OC/C=C(\C)CCC=C(C)C
- inhibition at 10 µg/mL (Trypanosoma cruzi [2]): -0.8%
- inhibition at 10 µg/mL (Leishmania mexicana [4]): 2.1%

SMILES: COc1cc(/C=C/C(=O)c2ccc(OC/C=C(\C)CCC=C(C)C)c(OC)c2)ccc1OC/C=C(\C)CCC=C(C)C
- CC50 at 20 h [1]: 1020 µM
- inhibition at 10 µg/mL (Trypanosoma cruzi [2]): 45%
- selectivity ratio [3]: 33.5
- inhibition at 10 µg/mL (Leishmania mexicana [4]): 1%
- IC50 (Trypanosoma cruzi [5]): 30.4 µM

SMILES: COc1cc(C(=O)/C=C/c2ccc(O)cc2)ccc1OCC=C(C)C
- inhibition at 10 µg/mL (Trypanosoma cruzi [2]): 16.3%
- inhibition at 10 µg/mL (Leishmania mexicana [4]): 4.6%

SMILES: COc1cc(C(=O)/C=C/c2cc(OC)c(OC)c(OC)c2)ccc1OCC=C(C)C
- CC50 at 20 h [1]: 25.6 µM
- inhibition at 10 µg/mL (Trypanosoma cruzi [2]): 80.3%
- selectivity ratio [3]: 1.43
- inhibition at 10 µg/mL (Leishmania mexicana [4]): 59.1%
- IC50 (Trypanosoma cruzi [5]): 17.8 µM
- IC50 (Leishmania mexicana [10]): 20.7 µM
- selectivity ratio [12]: 1.24

SMILES: CC(C)=CCC/C(C)=C/CC/C(C)=C/COc1ccccc1/C=C/C(=O)c1ccccc1
- IC50 (Leishmania major): 1.4 to 88.8 µM
- IC50 (Leishmania donovani): 1.4 to 88.8 µM

SMILES: CC(C)=CCOc1cccc(/C=C/C(=O)c2ccccc2)c1
- IC50 (Leishmania major): 1.4 to 88.8 µM
- IC50 (Leishmania donovani): 1.4 to 88.8 µM

SMILES: COc1cc(/C=C/C(=O)c2cc(OC)c(OC)c(OC)c2)ccc1OC/C=C(\C)CCC=C(C)C
- inhibition at 10 µg/mL (Trypanosoma cruzi [2]): 31.6%
- inhibition at 10 µg/mL (Leishmania mexicana [4]): 11.3%

SMILES: COc1cc(C(=O)/C=C/c2ccc(O)cc2)ccc1OC/C=C(\C)CCC=C(C)C
- inhibition at 10 µg/mL (Trypanosoma cruzi [2]): -5.5%
- inhibition at 10 µg/mL (Leishmania mexicana [4]): 4.9%

SMILES: COc1ccc(/C=C/C(=O)c2ccc(OCC=C(C)C)c(OC)c2)cc1OC
- inhibition at 10 µg/mL (Trypanosoma cruzi [2]): 25.3%
- inhibition at 10 µg/mL (Leishmania mexicana [4]): 15.6%

SMILES: COc1ccc(/C=C/C(=O)c2ccc(OC/C=C(\C)CCC=C(C)C)c(OC)c2)cc1
- inhibition at 10 µg/mL (Trypanosoma cruzi [2]): -11.6%
- inhibition at 10 µg/mL (Leishmania mexicana [4]): 0%

SMILES: COc1ccc(/C=C/C(=O)c2ccc(OC/C=C(\C)CCC=C(C)C)c(OC)c2)cc1OC
- inhibition at 10 µg/mL (Trypanosoma cruzi [2]): 28.3%
- inhibition at 10 µg/mL (Leishmania mexicana [4]): 27.3%

SMILES: COc1ccc(/C=C/C(=O)c2ccc(OCC=C(C)C)c(OC)c2)cc1
- inhibition at 10 µg/mL (Trypanosoma cruzi [2]): 7.9%
- inhibition at 10 µg/mL (Leishmania mexicana [4]): 1%

SMILES: COc1ccc(C(=O)/C=C/c2ccc(OCC=C(C)C)c(OC)c2)cc1OC
- CC50 at 20 h [1]: 1750 µM
- inhibition at 10 µg/mL (Trypanosoma cruzi [2]): 11.8%
- inhibition at 10 µg/mL (Leishmania mexicana [4]): 48.3%
- IC50 (Leishmania mexicana [10]): 31.8 µM
- selectivity ratio [12]: 55.1

SMILES: COc1cc(/C=C/C(=O)c2ccc(O)cc2)ccc1OC/C=C(\C)CCC=C(C)C
- inhibition at 10 µg/mL (Trypanosoma cruzi [2]): 20.4%
- inhibition at 10 µg/mL (Leishmania mexicana [4]): 17.6%

SMILES: CC1CS(=O)(=O)CCN1/N=C/c1ccc([N+](=O)[O-])o1 (stereo not drawn) [NIFURTIMOX]
- CC50 at 20 h [1]: 201 µM
- selectivity ratio [3]: 23.1
- IC50 (Trypanosoma cruzi [5]): 8.7 µM

SMILES: C[C@@H]1[C@H](O)[C@@H](C)/C=C/C=C/C=C/C=C/C=C/C=C/C=C/[C@H](O[C@@H]2O[C@H](C)[C@@H](O)[C@H](N)[C@@H]2O)C[C@@H]2O[C@](O)(C[C@@H](O)C[C@@H](O)[C@H](O)CC[C@@H](O)C[C@@H](O)CC(=O)O[C@H]1C)C[C@H](O)[C@H]2C(=O)O [AMPHOTERICIN B]
- CC50 at 20 h [1]: 60.7 µM
- inhibition at 0.5 µg/mL (Leishmania mexicana [13]): 99%
- IC50 (Leishmania mexicana [10]): 0.28 µM
- selectivity ratio [12]: 216

SMILES: CC(C)=CCC/C(C)=C/CC/C(C)=C/COc1cccc(/C=C/C(=O)c2ccccc2)c1
- IC50 (Leishmania major): 1.4 to 88.8 µM
- IC50 (Leishmania donovani): 1.4 to 88.8 µM

SMILES: CC(C)=CCC/C(C)=C/COc1cccc(/C=C/C(=O)c2ccccc2)c1
- IC50 (Leishmania major): 1.4 to 88.8 µM
- IC50 (Leishmania donovani): 1.4 to 88.8 µM

SMILES: O=C(Cn1ccnc1[N+](=O)[O-])NCc1ccccc1 [BENZNIDAZOLE]
- CC50 at 20 h [1]: 352 µM
- inhibition at 10 µg/mL (Trypanosoma cruzi [2]): 77.4%
- IC50 (Trypanosoma cruzi [5]): 42.3 µM

SMILES: CC(C)=CCC/C(C)=C/COc1ccccc1/C=C/C(=O)c1ccccc1
- IC50 (Leishmania major): 1.4 to 88.8 µM
- IC50 (Leishmania donovani): 1.4 to 88.8 µM

SMILES: COc1ccc(C(=O)/C=C/c2ccc(OC/C=C(\C)CCC=C(C)C)c(OC)c2)cc1
- inhibition at 10 µg/mL (Trypanosoma cruzi [2]): 13.7%
- inhibition at 10 µg/mL (Leishmania mexicana [4]): 0.7%

From ChEMBL document CHEMBL4390645, “Novel prenyloxy chalcones as potential leishmanicidal and trypanocidal agents: Design, synthesis and evaluation” (Eur J Med Chem, 2019)
